# Experimental data: ChEMBL document CHEMBL3797175, “Discovery of 6-(difluoro(6-(4-fluorophenyl)-[1,2,4]triazolo[4,3-b][1,2,4]triazin-3-yl)methyl)quinoline as a highly potent and selective c-Met inhibitor” (Eur J Med Chem, 2016)
# Calls of active or inactive are those of the source. No cut-off for these calls is given here.
# How the values were obtained:
# [1] = molecular target: T1, Hepatocyte growth factor receptor (Homo sapiens, UniProt P08581); experiment: Inhibition of c-Met in human MKN45 cells assessed as reduction in ERK phosphorylation at Tyrosine 204 at 10 nM after 1 hr by Western blot analysis; assay type: cell-based; details: MKN-45
# T1 sequence (P08581 whole entry): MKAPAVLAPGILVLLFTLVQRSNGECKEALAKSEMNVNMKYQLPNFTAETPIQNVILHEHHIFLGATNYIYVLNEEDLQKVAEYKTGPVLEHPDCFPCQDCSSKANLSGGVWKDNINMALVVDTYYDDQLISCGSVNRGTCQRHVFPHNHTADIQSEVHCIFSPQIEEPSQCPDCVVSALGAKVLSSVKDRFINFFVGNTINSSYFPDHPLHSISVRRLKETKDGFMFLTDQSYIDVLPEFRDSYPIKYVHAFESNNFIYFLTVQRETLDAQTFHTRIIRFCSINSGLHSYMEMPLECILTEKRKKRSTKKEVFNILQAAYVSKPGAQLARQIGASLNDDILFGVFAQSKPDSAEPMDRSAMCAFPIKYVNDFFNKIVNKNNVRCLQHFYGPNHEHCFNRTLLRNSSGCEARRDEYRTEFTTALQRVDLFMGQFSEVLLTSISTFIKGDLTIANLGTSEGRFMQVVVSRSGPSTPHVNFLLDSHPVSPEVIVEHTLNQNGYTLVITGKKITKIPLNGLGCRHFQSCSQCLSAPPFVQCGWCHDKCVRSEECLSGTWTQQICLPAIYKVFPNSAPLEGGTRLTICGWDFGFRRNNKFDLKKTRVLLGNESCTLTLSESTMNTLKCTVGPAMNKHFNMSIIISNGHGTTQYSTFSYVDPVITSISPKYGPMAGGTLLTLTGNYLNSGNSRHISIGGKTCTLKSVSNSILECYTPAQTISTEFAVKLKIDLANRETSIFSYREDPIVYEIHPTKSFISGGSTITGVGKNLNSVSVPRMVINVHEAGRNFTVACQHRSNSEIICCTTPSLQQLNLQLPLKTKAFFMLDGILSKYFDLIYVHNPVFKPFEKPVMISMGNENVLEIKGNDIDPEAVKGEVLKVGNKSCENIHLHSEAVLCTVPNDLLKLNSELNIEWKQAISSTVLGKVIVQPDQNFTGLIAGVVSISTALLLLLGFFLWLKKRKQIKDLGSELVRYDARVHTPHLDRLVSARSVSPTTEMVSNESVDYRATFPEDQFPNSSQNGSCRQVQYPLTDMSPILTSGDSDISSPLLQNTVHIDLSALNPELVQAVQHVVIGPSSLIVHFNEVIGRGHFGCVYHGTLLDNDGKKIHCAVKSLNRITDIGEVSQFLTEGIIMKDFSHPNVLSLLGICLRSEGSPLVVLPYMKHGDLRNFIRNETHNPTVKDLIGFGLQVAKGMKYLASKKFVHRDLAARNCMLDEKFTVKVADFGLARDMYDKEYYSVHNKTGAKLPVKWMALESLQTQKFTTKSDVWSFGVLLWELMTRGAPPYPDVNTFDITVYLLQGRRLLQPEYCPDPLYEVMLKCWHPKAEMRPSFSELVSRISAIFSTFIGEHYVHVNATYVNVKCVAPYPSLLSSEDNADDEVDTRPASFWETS
# Outline: (§1)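 EBC-1 or MKN45 cells treated with compound 1 h at 37 °C without HGF, then lysed in 1× SDS sample buffer. Lysates run on 10% SDS-PAGE and transferred to nitrocellulose. Probed with antibodies to c-Met, phospho-c-Met, phospho-ERK1/2, phospho-AKT, AKT and GAPDH, then HRP secondary. ECL detection.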
# [2] = molecular target: T1, Hepatocyte growth factor receptor; experiment: Inhibition of c-Met phosphorylation at Tyrosine 1235 in HGF stimulated human U87MG cells at 10 nM after 1 hr by Western blot analysis; assay type: cell-based; details: U-87MG ATCC
# Outline: (§2)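 U87MG cells serum-starved 24 h, pretreated with compound 1 h at 37 °C, then stimulated with HGF (100 ng/mL) for 15 min. Lysed in 1× SDS sample buffer, resolved by 10% SDS-PAGE and blotted to nitrocellulose. Probed for phospho-c-Met, phospho-ERK1/2, phospho-AKT and totals, with GAPDH as loading control. ECL detection.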
# [3] = Selectivity ratio of IC50 for human Calu3 cells to IC50 for human EBC1 cells; assay type: ADME, cell-based; details: calu-3
# Outline: (§3)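 Both IC50s in each ratio come from one proliferation assay. Cells were seeded and exposed the next day to a range of concentrations for 72 h, then read by SRB or MTT. IC50s were fitted by four-parameter concentration–response, with each concentration at least in triplicate and at least 2 experiments. BaF3/TPR-Met is murine pre-B BaF3 transfected with TPR-MET and puromycin-selected.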
# [4] = molecular target: T1, Hepatocyte growth factor receptor; experiment: Inhibition of c-Met phosphorylation at Tyrosine 1234 in HGF stimulated human U87MG cells at 10 nM after 1 hr by Western blot analysis; assay type: cell-based; details: U-87MG ATCC; outline: as §2
# [5] = molecular target: T1, Hepatocyte growth factor receptor; experiment: Inhibition of c-Met phosphorylation at Tyrosine 1234 in human MKN45 cells at 10 nM after 1 hr by Western blot analysis; assay type: cell-based; details: MKN-45; outline: as §1
# [6] = Oral bioavailability in Sprague-Dawley rat at 10 mg/kg administered as single dose; assay type: ADME, organism-based; details: in vivo
# Outline: (§4)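 Male Sprague-Dawley rats (n=3), single dose. IV 2 mg/kg in 1% DMA/9% Cremophor/90% saline; PO 10 mg/kg in 0.5% CMC-Na. For one compound, IV 10 mg/kg in DMSO/Tween 80/PEG40 and PO 10 mg/kg in 10% DMSO/5% Tween 80/85% saline.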
# [7] = Selectivity ratio of IC50 for human BGC823 cells to IC50 for human EBC1 cells; assay type: ADME, cell-based; details: bgc-823; outline: as §3
# [8] = Selectivity ratio of IC50 for human NCI-H1299 cells to IC50 for mouse BAF3 cells expressing TPR-MET; assay type: ADME, cell-based; outline: as §3
# [9] = Volume of distribution at steady state in Sprague-Dawley rat at 2 mg/kg, iv administered as single dose; assay type: ADME, organism-based; details: in vivo, read-out: Vdss; outline: as §4
# [10] = Selectivity ratio of IC50 for human PANC1 cells to IC50 for human EBC1 cells; assay type: ADME, cell-based; details: panc-1
# Outline: (§5)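 Each cell line was seeded in 96-well plates, then exposed the next day to a range of compound concentrations for 72 h. Growth was read by SRB or MTT assay, and IC50 was fitted by a four-parameter concentration-response curve. Each concentration was run at least in triplicate, in at least 2 experiments. BaF3/TPR-Met are murine pre-B BaF3 cells transfected with TPR-MET cDNA and selected in puromycin.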
# [11] = Selectivity ratio of IC50 for human MGC803 cells to IC50 for human EBC1 cells; assay type: ADME, cell-based; details: mgc-803; outline: as §3
# [12] = Selectivity ratio of IC50 for human SGC7901 cells to IC50 for mouse BAF3 cells expressing TPR-MET; assay type: ADME, cell-based; outline: as §5
# [13] = molecular target: T1, Hepatocyte growth factor receptor; experiment: Inhibition of c-Met in human NCI-H441 cells assessed as inhibition of HGF-induced cell invasion after 24 hrs by crystal violet staining based microscopic analysis
# Outline: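 NCI-H441 cells, 1.5×10^5 in serum-free medium, placed in upper Transwell chamber (8 µm pores; Matrigel-coated for invasion). Lower chamber serum-free medium ± HGF 100 ng/mL, with compound. After 24 h at 37 °C, non-migrated cells removed. Traversed cells stained with 0.1% crystal violet 15 min and imaged in 5 fields per filter. Three independent experiments.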
# [14] = Selectivity ratio of IC50 for human NCI-H661 cells to IC50 for human MKN45 cells; assay type: ADME, cell-based; details: mkn-45; outline: as §3
# [15] = molecular target: T1, Hepatocyte growth factor receptor; experiment: Inhibition of c-Met in human MKN45 cells assessed as reduction in ERK phosphorylation at Threonine 202 at 10 nM after 1 hr by Western blot analysis; assay type: cell-based; details: MKN-45; outline: as §1
# [16] = molecular target: T1, Hepatocyte growth factor receptor; experiment: Inhibition of c-Met in human EBC1 cells assessed as reduction in AKT phosphorylation at Serine 473 at 10 nM after 1 hr by Western blot analysis; assay type: cell-based; outline: as §1
# MDA-MB-231 = experiment: Antiproliferative activity against human MDA-MB-231 cells after 72 hrs by SRB or MTT assay; assay type: functional, cell-based; details: MDA-MB-231, 72 h
# Outline: (§6)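 Cells seeded, exposed next day to a range of concentrations for 72 h. Growth read by sulforhodamine B or MTT. IC50 from four-parameter concentration-response fit. Each concentration tested at least in triplicate, with at least 2 experiments.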
# [17] = molecular target: Tyrosine-protein kinase Mer (Homo sapiens) (UniProt Q12866); details: 1000 nM
# Tyrosine-protein kinase Mer (Homo sapiens), sequence (Q12866 whole entry): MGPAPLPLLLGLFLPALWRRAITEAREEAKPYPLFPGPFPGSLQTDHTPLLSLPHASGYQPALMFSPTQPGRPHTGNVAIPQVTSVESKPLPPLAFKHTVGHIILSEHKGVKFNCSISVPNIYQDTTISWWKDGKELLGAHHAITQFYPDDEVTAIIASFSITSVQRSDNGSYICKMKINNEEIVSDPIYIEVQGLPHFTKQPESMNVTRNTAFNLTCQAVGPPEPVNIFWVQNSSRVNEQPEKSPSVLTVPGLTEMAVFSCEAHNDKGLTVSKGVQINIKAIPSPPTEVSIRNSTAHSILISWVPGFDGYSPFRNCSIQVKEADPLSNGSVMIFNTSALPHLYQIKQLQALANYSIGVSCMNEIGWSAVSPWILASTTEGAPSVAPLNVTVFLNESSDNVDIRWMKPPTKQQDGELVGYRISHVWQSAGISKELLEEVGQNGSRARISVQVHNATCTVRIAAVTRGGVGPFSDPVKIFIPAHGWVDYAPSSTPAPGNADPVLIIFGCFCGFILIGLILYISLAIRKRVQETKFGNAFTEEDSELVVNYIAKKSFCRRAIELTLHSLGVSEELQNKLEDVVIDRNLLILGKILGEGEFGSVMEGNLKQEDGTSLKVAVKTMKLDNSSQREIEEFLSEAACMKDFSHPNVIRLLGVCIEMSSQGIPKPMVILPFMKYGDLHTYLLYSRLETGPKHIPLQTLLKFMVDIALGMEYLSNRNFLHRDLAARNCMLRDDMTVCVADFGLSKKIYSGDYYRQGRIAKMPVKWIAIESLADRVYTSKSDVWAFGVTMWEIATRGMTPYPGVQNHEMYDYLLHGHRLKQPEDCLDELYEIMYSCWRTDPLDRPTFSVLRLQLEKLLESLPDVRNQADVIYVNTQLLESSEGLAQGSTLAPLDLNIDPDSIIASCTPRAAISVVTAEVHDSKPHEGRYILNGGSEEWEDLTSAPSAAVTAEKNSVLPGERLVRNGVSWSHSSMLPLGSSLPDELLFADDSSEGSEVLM
# [18] = Antiproliferative activity against human MGC803 cells after 72 hrs by SRB or MTT assay; assay type: functional, cell-based; details: MGC-803, 72 h; outline: as §6
# [19] = Selectivity ratio of IC50 for human SMMC7721 cells to IC50 for mouse BAF3 cells expressing TPR-MET; assay type: ADME, cell-based
# [20] = Selectivity ratio of IC50 for human NCI-H661 cells to IC50 for mouse BAF3 cells expressing TPR-MET; assay type: ADME, cell-based; outline: as §3
# [21] = Selectivity ratio of IC50 for human U87MG cells to IC50 for human EBC1 cells; assay type: ADME, cell-based; details: u-87mg atcc
# [22] = Selectivity ratio of IC50 for human NCI-H3122 cells to IC50 for mouse BAF3 cells expressing TPR-MET; assay type: ADME, cell-based; outline: as §3
# [23] = Selectivity ratio of IC50 for human SNU16 cells to IC50 for human MKN45 cells; assay type: ADME, cell-based; details: snu-16
# [24] = molecular target: TPR/MET fusion protein (Mus musculus) (UniProt P16056+F6ZDS4); experiment: Inhibition of TPR-MET phosphorylation in mouse BAF3 cells at 10 nM after 1 hr by Western blot analysis; assay type: cell-based
# Outline: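 BaF3 stably expressing TPR-MET (puromycin-selected), grown with IL-3-conditioned medium. Treated 1 h at 37 °C, lysed in SDS sample buffer. 10% SDS-PAGE and immunoblot for phospho-c-Met, phospho-ERK1/2, phospho-AKT and totals; ECL detection.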
# [25] = molecular target: Tyrosine-protein kinase Mer (Homo sapiens, UniProt Q12866); experiment: Inhibition of recombinant c-Mer (unknown origin) using poly (Glu, Tyr) 4:1 as substrate incubated for 60 mins by ELISA
# Tyrosine-protein kinase Mer, sequence (Q12866 whole entry): as above
# [26] = Selectivity ratio of IC50 for human Bel7404 cells to IC50 for human EBC1 cells; assay type: ADME, cell-based; outline: as §3
compound,measurement,setting,value
Fc1ccc(-c2cnc3nnc(C(F)(F)c4ccc5ncccc5c4)n3n2)cc1,inhibition,[1],Active
same,inhibition,[2],Active
same,Ratio IC50,[3],> 10000
same,inhibition,[4],Active
same,inhibition,[5],Active
same,bioavailability,[6],48.3%
same,Ratio IC50,[7],> 10000
same,Ratio IC50,[8],10000
same,Vd,[9],4.89 L/kg
same,Ratio IC50,[10],10000
same,Ratio IC50,[11],> 10000
same,Ratio IC50,[12],> 10000
same,inhibition,[13],Dose-dependent effect
same,Ratio IC50,[14],> 10000
same,inhibition,[15],Active
same,inhibition,[16],Active
same,IC50,MDA-MB-231,> 10 µM
same,inhibition,[17],13.5%
same,IC50,[18],> 10 µM
same,Ratio IC50,[19],10000
same,Ratio IC50,[20],> 10000
same,Ratio IC50,[21],10000
same,Ratio IC50,[22],10000
same,Ratio IC50,[23],10000
same,inhibition,[24],Active
same,IC50,[25],> 1 µM
same,Ratio IC50,[26],10000
